These results are taken from ChEMBL document CHEMBL1240470, “Synthesis and evaluation of some novel dibenzo[b,d]furan carboxylic acids as potential anti-diabetic agents” (Eur J Med Chem, 2010).

Assay [1] addresses T1, Tyrosine-protein phosphatase non-receptor type 2 (Homo sapiens, UniProt P17706).
T1 sequence (P17706 whole entry): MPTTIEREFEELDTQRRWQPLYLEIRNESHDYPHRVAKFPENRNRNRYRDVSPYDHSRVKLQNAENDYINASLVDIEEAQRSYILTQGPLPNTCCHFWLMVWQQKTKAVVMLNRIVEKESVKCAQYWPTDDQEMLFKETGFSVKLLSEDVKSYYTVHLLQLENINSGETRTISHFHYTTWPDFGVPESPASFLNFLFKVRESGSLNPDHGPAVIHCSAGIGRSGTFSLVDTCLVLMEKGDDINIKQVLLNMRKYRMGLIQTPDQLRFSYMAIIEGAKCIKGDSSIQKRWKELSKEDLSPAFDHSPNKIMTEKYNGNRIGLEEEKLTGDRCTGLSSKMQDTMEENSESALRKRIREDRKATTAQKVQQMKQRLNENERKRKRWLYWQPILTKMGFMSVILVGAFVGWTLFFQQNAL
The experiment in a line: Inhibition of human recombinant TCPTP after 30 mins by spectrophotometry. In a few lines:
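In-house human recombinant enzyme (40 ng) was preincubated with inhibitor (1% DMSO) for 10 min at 37 °C in 25 mM Hepes pH 7.0 containing 3 mM DTT, 0.15 M NaCl, 1 mM EDTA and 0.01% NP-40. Reaction was started with 2.5 mM pNPP and followed at 405 nm for 30 min at 37 °C, then quenched with NaOH. Activity came from a p-nitrophenol standard curve.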

Assay [2] has as its target T2, Tyrosine-protein phosphatase non-receptor type 1 (Homo sapiens, UniProt P18031).
T2 sequence (P18031 whole entry): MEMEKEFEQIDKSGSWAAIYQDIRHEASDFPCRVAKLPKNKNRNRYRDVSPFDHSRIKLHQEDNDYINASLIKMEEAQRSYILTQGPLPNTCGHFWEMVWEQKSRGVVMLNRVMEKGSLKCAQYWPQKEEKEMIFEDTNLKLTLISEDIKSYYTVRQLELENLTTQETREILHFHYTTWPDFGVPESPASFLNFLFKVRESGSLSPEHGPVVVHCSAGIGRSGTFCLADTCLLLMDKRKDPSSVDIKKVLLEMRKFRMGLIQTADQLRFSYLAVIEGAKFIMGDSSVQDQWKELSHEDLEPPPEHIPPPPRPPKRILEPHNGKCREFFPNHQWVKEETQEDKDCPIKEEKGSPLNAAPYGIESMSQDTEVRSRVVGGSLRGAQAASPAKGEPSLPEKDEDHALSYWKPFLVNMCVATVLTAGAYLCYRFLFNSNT

Assay [3] concerns the target Receptor-type tyrosine-protein phosphatase F (Homo sapiens, UniProt P10586).
Assay [4] is filed under the species Mus musculus. As to conditions: 10 mg/kg.
The species named for assay [5] is Mus musculus. As to conditions: Blood, 10 mg/kg.
For assay [6], the system named is Mus musculus. The experiment in a line: Antidiabetic activity in ob/ob mouse assessed as fasting plasma glucose at 10 mg/kg measured on day 14 (RVb = 194 +/- 17 mg/dL).
For assay [7], the system named is Mus musculus. As to the kind of experiment: Antidiabetic activity in ob/ob mouse assessed as fasting plasma glucose at 10 mg/kg, ip measured on day 14 (RVb = 194 +/- 17 mg/dL). The following applies: route intraperitoneal. The format is functional.
Assay [8] concerns Mus musculus. As to the kind of experiment: Antidiabetic activity in ob/ob mouse assessed as plasma cholesterol level at 10 mg/kg, ip measured on day 14 (RVb = 193 +/- 4 mg/dL). Type of assay: functional. As to conditions: route intraperitoneal.
Assay [9] is filed under the species Mus musculus. As to conditions: Plasma, 10 mg/kg.
Assay [10] has as its system Mus musculus. As to the kind of experiment: Antidiabetic activity in ob/ob mouse assessed as whole blood glucose at 10 mg/kg, ip measured on day 10 (reference value: 138 +/- 8 mg/dL). The format is functional. The following applies: route intraperitoneal.
Assay [11] has as its system Mus musculus. The experiment in a line: Antidiabetic activity in ob/ob mouse assessed as decrease in body weight at 10 mg/kg, po measured on day 15. Type of assay: functional, organism-based. Set-up: dose 10 mg/kg.
Assay [12] has as its system Mus musculus. The experiment in a line: Antidiabetic activity in ob/ob mouse assessed as whole blood glucose at 10 mg/kg, po measured on day 10 (reference value: 139 +/- 8 mg/dL).
Assay [13] concerns Mus musculus. As to the kind of experiment: Antidiabetic activity in ob/ob mouse assessed as reduction in fed-state whole blood glucose at 10 mg/kg, po measured on day 7. The format is functional, organism-based. Set-up: dose 10 mg/kg.

Active and inactive are the calls of the source. No cut-off for these calls is given here.

Sequence of Receptor-type tyrosine-protein phosphatase F (P10586 whole entry): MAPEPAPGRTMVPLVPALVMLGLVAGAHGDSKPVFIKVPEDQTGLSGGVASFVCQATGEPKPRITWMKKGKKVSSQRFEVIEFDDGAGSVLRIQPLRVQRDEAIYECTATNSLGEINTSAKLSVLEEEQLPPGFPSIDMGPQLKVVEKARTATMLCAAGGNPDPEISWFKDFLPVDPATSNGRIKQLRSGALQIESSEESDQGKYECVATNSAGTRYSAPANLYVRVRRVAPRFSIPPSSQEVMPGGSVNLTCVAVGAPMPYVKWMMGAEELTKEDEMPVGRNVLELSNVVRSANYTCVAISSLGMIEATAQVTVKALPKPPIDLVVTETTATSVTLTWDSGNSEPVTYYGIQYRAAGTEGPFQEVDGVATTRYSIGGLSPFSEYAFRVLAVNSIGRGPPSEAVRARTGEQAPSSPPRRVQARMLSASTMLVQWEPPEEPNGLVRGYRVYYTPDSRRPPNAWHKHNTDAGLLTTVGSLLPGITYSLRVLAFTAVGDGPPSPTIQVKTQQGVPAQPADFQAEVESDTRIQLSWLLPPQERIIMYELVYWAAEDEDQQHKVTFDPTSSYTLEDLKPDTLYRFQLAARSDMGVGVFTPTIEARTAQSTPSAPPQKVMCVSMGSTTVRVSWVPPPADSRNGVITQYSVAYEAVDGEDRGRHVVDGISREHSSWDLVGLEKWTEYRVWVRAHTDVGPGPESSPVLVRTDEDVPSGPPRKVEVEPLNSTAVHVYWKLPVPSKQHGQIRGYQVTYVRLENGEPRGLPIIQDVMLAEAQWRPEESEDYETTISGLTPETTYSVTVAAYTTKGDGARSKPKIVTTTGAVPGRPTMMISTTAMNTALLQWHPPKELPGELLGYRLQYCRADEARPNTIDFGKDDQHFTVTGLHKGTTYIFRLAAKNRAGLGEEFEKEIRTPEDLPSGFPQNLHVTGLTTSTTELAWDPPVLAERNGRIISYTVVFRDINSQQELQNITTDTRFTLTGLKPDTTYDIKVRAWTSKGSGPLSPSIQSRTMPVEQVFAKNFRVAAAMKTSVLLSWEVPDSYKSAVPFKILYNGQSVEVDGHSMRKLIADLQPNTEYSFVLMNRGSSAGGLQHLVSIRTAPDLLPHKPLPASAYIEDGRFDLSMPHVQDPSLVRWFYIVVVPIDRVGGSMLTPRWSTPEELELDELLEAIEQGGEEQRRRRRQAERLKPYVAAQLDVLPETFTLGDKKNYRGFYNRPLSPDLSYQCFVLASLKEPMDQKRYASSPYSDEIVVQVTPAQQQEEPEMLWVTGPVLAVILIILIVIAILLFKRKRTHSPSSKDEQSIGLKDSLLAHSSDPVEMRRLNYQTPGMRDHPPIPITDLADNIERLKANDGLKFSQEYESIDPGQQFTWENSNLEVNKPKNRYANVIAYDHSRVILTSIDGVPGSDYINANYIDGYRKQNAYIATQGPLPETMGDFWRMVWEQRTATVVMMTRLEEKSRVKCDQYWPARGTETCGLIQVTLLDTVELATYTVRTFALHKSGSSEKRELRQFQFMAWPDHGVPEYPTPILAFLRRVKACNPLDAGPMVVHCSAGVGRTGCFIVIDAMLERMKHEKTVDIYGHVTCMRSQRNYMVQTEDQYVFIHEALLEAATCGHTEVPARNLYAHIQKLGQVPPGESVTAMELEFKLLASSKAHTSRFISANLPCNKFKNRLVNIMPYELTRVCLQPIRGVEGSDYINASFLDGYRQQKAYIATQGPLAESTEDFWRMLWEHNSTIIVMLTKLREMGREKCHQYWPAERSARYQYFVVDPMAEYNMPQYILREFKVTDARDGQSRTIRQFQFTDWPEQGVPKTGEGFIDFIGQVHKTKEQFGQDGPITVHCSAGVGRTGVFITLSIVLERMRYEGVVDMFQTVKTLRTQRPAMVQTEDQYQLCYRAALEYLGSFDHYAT

As usually defined, the IC50 is the midpoint of a concentration-inhibition curve. As for `CC1CN(c2ccc(-c3nc(-c4ccc5oc6c(C(=O)O)cccc6c5c4)cs3)cc2)CC(C)O1` (stereo unspecified), the IC50 came out at 1430 nM in assay [1], 187 nM in [2] and 2140 nM in assay [3].
As to `Cc1ccc(-c2nc(-c3ccc4oc5c(C(=O)O)cccc5c4c3)cs2)cc1`, the concentration for half-maximal inhibition (IC50) in assay [1] was 730 nM; in assay [2], 515 nM; in [3], 1320 nM.
`O=C(O)c1cccc2c1oc1ccc(-c3csc(-c4ccc(N5CCCC5)cc4)n3)cc12`: the inhibition entry in the assay listed under Mus musculus [4] and in the assay filed under Mus musculus [5] was “Active” throughout. The IC50 in [1] stood at 1660 nM; in [2], 82 nM; in assay [3], 2990 nM. In addition, the Activity in the assay with Mus musculus [6] stood at 124 mg/dL; in the assay on Mus musculus [7], 93 mg/dL; in the assay with Mus musculus [8], 138 mg/dL; with Mus musculus [10] it was 93 mg/dL. In the assay listed under Mus musculus [9], the inhibition entry is “inactive”.
The compound `Cc1nc(-c2ccc(Cl)cc2)sc1OCCc1cc(C(O)(C(=O)O)C(F)(F)F)ccc1OCc1ccccc1` (stereo unspecified) yielded an IC50 in [2] of 3200 nM.
Turning to `O=C(O)c1cccc2c1oc1ccc(-c3csc(-c4cccc(I)c4)n3)cc12`, the IC50 was determined as 1620 nM in [1], 425 nM in assay [2] and 2100 nM in assay [3].
Take `Nc1ccc(-c2nc(-c3ccc4oc5c(C(=O)O)cccc5c4c3)cs2)cc1`: the IC50 turned out to be 693 nM in [1] and 185 nM in assay [2].
With `O=C(O)/C=C/c1cccc(-c2nc(-c3ccc4oc5c(C(=O)O)cccc5c4c3)cs2)c1`, the figures for the IC50 in assay [1], in [2] and in [3] were 794 nM, 551 nM and 2070 nM, respectively.
The corresponding values for `CN(C)c1ccc(-c2nc(-c3ccc4oc5c(C(=O)O)cccc5c4c3)cs2)cc1` are 961 nM, 257 nM and 3750 nM.
Regarding `O=C(O)c1cccc2c1oc1ccc(-c3csc(-c4ccc(I)cc4)n3)cc12`, the half-maximal inhibitory concentration (IC50) in assay [1] was determined as 1870 nM; in assay [2] it was 395 nM.
Regarding `O=C(O)c1cccc2c1oc1ccc(-c3csc(-c4ccc(N5CCOCC5)cc4)n3)cc12`, the figures for the 50% inhibitory concentration (IC50) in assay [1], in assay [2] and in assay [3] were 1630 nM, 280 nM and 2940 nM, respectively.
Usually Ki stands for the dissociation constant of the complex between target and ligand, obtained from inhibition or displacement. On to `CCc1cc(C[C@H]2NC(=O)CN(CCCCOc3cccc(O)c3C(=O)OC)C2=O)ccc1N(C(=O)C(=O)O)c1ccccc1C(=O)O` [OXALYLAMINOBENZOIC ACID], for which the IC50 in [1] was 136 nM; in assay [2], 38 nM; in [3], 410 nM. Also, the Ki in assay [1] was determined as 65 nM; in [2], 18 nM.
Turning to `O=C(O)c1cccc2c1oc1ccc(-c3csc(-c4ccc(N5CCCCC5)cc4)n3)cc12`, the IC50 turned out to be 2070 nM in assay [1], 121 nM in [2] and 2070 nM in assay [3].
For the compound `O=C(O)c1cccc2c1oc1ccc(-c3csc(-c4cc(Br)c(C(=O)[C@H](Cc5ccccc5)C(=O)O)c(Br)c4)n3)cc12`, the IC50 in assay [1] turned out to be 3140 nM; in [2], 177 nM; in assay [3] it was 3570 nM.
On to `CN(CCOc1ccc(CC2SC(=O)NC2=O)cc1)c1ccccn1.O=C(O)/C=C\C(=O)O` (stereo unspecified) [ROSIGLITAZONE MALEATE], for which the inhibition entry with Mus musculus [11] was “inactive”. In addition, the Activity in the assay with Mus musculus [12] is 90 mg/dL. Further, the inhibition entry with Mus musculus [13] is “Active”.
As to `O=C(O)/C=C/c1ccc(-c2nc(-c3ccc4oc5c(C(=O)O)cccc5c4c3)cs2)cc1`, the IC50 worked out at 983 nM in assay [1], 620 nM in [2] and 1980 nM in [3].
Consider `O=C(O)c1cccc2c1oc1ccc(-c3csc(-c4ccc([N+](=O)[O-])cc4)n3)cc12`, for which the figures for the IC50 in assay [1], in [2] and in [3] were 348 nM, 201 nM and 2870 nM, respectively.
For the compound `O=C(O)c1ccc(-c2nc(-c3ccc4oc5c(C(=O)O)cccc5c4c3)cs2)cc1`, the half-maximal inhibitory concentration (IC50) in assay [1] came out at 2100 nM; in assay [2], 388 nM; in assay [3], 3250 nM.
